Compound activity from PubChem BioAssay.
APJ agonist: agonists of human apelin receptor APJ, primary screen, CHO-K1 cells, PathHunter beta-arrestin, luminescence; 0% DMSO wells, 100% apelin; activation, % at 20 µM; actives 0.11% (n = 330,000);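 active = activation more than six SD over the plate average, tested at 20 µM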;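 also: 0% = DMSO alone and 100% = apelin-13 at 10 nM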
Target sequence (P35414 whole entry, looked up): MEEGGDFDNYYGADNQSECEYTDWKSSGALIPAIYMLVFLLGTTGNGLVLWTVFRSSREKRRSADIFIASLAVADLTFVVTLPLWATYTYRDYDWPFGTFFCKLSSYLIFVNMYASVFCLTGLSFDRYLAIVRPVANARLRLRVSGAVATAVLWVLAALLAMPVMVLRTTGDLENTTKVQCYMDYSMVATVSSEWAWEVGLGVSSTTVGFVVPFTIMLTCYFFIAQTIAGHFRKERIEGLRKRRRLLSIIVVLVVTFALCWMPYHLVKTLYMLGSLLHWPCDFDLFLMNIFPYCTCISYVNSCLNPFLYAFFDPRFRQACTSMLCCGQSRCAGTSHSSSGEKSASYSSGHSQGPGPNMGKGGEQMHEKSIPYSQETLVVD
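Material: CHO-K1 APJ beta-arrestin complementation cell line; Input: cell density 1000 per well; Incubation: compound stimulation 90 min at 25 °C, detection 60 min; Signal: luminescence from split beta-galactosidase complementation, Galacton Star/Emerald II substrate; Controls: DMSO-only wells as negative, 10 nM Apelin-13 as positive control.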
EBI2 block: EBI2 receptor antagonists, beta-arrestin recruitment, primary screen, cell-based, luminescence, 7a,25-OHC stimulation, uHTS | G-protein coupled receptor 183 (Homo sapiens), P32249 | 7a,25-OHC stimulated | inhibition, % at 5 µM | actives 0.81% (n = 360,000); in the data active = inhibition above about 38%;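 also: enzyme fragment complementation signal reports receptor beta-arrestin coupling in cells; 0% = agonist plus DMSO wells and 100% = wells without agonist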
CXCR6 block: CXCR6 receptor inhibitors, primary screen, cell-based, beta-arrestin, luminescence, CHO-K1 PathHunter, 1536-well; actives 0.36% (n = 360,000); inhibition, % at 20 µM; AID 602244, 2012; in the data active = inhibition above about 34%, passing the limit was not always enough;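 also: antagonist mode with CXCL16 agonist at 10 nM final; 0% = 10 nM CXCL16 with DMSO and 100% = unstimulated wells without agonist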
Target sequence (O00574 whole entry, looked up): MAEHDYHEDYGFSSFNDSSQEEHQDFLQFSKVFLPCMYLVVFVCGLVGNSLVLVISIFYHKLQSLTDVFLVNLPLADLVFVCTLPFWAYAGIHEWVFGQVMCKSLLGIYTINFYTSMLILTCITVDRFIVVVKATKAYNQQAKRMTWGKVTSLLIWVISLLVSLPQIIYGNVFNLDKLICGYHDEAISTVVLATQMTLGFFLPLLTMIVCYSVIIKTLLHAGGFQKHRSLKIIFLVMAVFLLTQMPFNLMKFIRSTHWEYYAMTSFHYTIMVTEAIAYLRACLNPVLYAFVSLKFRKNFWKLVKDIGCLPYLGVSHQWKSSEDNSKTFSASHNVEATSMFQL
APJ antagonist: antagonists of human apelin receptor APJ, primary screen, CHO-K1 cells, beta-arrestin complementation, luminescence; P35414; inhibition, % at 20 µM; actives 0.32% (n = 330,000);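 active = inhibition above about 40% at 20 µM, limit read from the data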;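 also: cells challenged with 10 nM apelin-13 agonist together with compound; plate controls were apelin-13 plus DMSO wells for no effect and DMSO wells lacking apelin-13 for full effect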
HTR2A ag: mouse Htr2a agonists via beta-arrestin recruitment, primary screen, cell-based, luminescence | activation, % at 7.6 µM | CHO-K1 mHTR2A beta-arrestin complementation; percent of 30 µM serotonin response | actives 0.66% (n = 360,000) | 5-hydroxytryptamine receptor 2A (Mus musculus), P35363;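 active = activation above a run cutoff, the mean activation of all tested compounds plus 3 SD, cut at about 14% in these data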;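 also: 0% = plate median of compound wells and 100% = 30 µM serotonin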
CCR6 antag: CCR6 receptor antagonists, primary screen, cell-based, CHO-K1, luminescence, beta-arrestin, uHTS; actives 0.49% (n = 340,000); inhibition, % at 20 µM; CHO-K1 CCR6 PathHunter beta-arrestin, CCL20-stimulated; C-C chemokine receptor type 6 (Homo sapiens), P51684; AID 493098, 2011;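 active = compounds whose inhibition of the agonist-driven luminescence signal at 20 µM reaches about 50%, limit read from the data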;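 also: cells stimulated with CCL20 at 14 nM final; plate controls were DMSO with CCL20 for no effect and DMSO without agonist for full effect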
EBI2 antag conf: EBI2 antagonist hit retest, beta-arrestin, confirmation, cell-based, single concentration, luminescence, 7a,25-OHC stimulation. 7a,25-OHC antagonism. inhibition, % at 5 µM. shares compounds with EBI2 block. actives 29% (n = 2,400);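 active = inhibition of at least 50%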
EBI2 ag: EBI2 agonist activity of antagonist hits, confirmation, counter-screen for EBI2 antagonist project, cell-based, single concentration, agonist mode, luminescence. shares compounds with EBI2 block. EBI2-expressing cells, 60 min; 0% vehicle, 100% 7α,25-dihydroxycholesterol control. activation, % at 5 µM. 2,400 tested, under 10 active. AID 652000, 2013;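 active = activation of at least 50%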
bGal counter: E. coli beta-galactosidase enzyme inhibition, confirmation, counter-screen for EBI2 antagonist project, biochemical, luminescence, single concentration; actives 1% (n = 2,400); shares compounds with EBI2 block; purified beta-galactosidase, luminescent Galacton Star, 15 min; inhibition, % at 5 µM;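 active = replicate-average signal at least 3 plate SD below neutral wells, shown as high inhibition, flagging enzyme-inhibiting false positives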;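 also: 0% = DMSO wells with enzyme and 100% = wells lacking enzyme; higher means stronger loss of beta-gal luminescence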
* marks the source's active call; other numbers are inactive results; x = no result shown. Compounds with a hit are over-represented: about 2.1% of the library has one in this group of screens.

SMILES | APJ agonist | EBI2 block | CXCR6 block | APJ antagonist | HTR2A ag | CCR6 antag | EBI2 antag conf | EBI2 ag | bGal counter
CC(=O)Nc1ccc(C2=CC(=O)C[C@H](c3ccc(Cl)cc3)C2)cc1 | -3 | 39 | 2 | -1 | -4 | 8 | x | x | x
O=C(Nc1ccc(Oc2ccccc2)nc1)C1CCCCN1Cc1ccc(O)cc1 (configuration not stated) | -5 | 86* | -8 | 1 | -4 | x | 55* | -1 | 4
Cc1nn(-c2ccc(C(=O)N3CCN(S(=O)(=O)c4ccccc4C(F)(F)F)CC3)cc2)c(C)c1Cl | 0 | 47* | -4 | -42 | 10 | 11 | 36 | 0 | 5
Cc1cc(S(=O)(=O)N2CCCCC2CCNC(=O)C(=O)NCc2cccnc2)ccc1F (configuration not stated) | -2 | 0 | -9 | 0 | 1 | 4 | x | x | x
O=C(/C=C/c1ccc(Br)cc1)NC1CCCCCC1 | -2 | 64* | -2 | 12 | -1 | 8 | 61* | -1 | 9
COc1cc2nc(SCc3ccc(Cl)cc3Cl)n(Cc3cccs3)c(=N)c2cc1OC | -3 | 43* | -5 | 7 | 0 | 4 | 30 | 1 | 1
COc1ccc(C2C(C(C)=O)=C(O)C(=O)N2CCc2c[nH]c3ccccc23)cc1OC (configuration not stated) | -2 | 0 | -1 | 15 | 9 | -2 | x | x | x
COc1ccc(CCNc2cc(-c3ccccc3)nc3ncnn23)cc1 | -2 | 45* | -3 | 5 | 7 | 15 | 20 | 0 | 6
CCc1nc2ccc(C(=O)NCCOc3ccc(OC)cc3)cn2c1N(CC)Cc1cccc(Br)c1 | x | 74* | 17 | x | -2 | x | 48 | 0 | 5
Cn1nnc2c(sc3nc(N4CCOCC4)c4c(c32)CCCC4)c1=O | -4 | 49* | 9 | 13 | -2 | 3 | 38 | -1 | -19
CCCCC(=O)Nc1ccc(C)c(S(=O)(=O)N2CCCCCC2)c1 | -3 | 8 | 6 | 1 | -1 | 15 | x | x | x
O=C(/C=C/c1ccc(O)c([N+](=O)[O-])c1)c1ccc2ccccc2c1 | -6 | 9 | 21 | 33 | -9 | 36 | x | x | x
O=S(Cc1ccc(Cl)cc1)CC(O)COc1ccc(Cl)cc1 (configuration not stated) | -1 | 76* | -6 | -17 | -4 | -13 | 60* | -1 | -15
CCn1c(C)cs/c1=N\S(=O)(=O)c1ccccc1 | -2 | 1 | -8 | 5 | -3 | -14 | x | x | x
CCOc1cc(N2CCOCC2)c(OCC)cc1NC(=O)COC(=O)c1cccc2ccccc12 | 2 | 55* | 7 | 4 | -2 | -3 | 42 | 0 | -22
Cc1cccc(NC(=O)CN2C(=O)C(C)Oc3ccccc32)n1 (configuration not stated) | -1 | -10 | 4 | 5 | 3 | 15 | x | x | x
CCN(CC)CCSc1nnc2c3cc(C)ccc3n(Cc3ccccc3)c2n1 | -2 | 74* | 2 | 19 | -11 | 17 | 52* | 1 | -1
Cc1ccc(N=C2NC(=O)/C(=C/c3cccnc3)S2)cc1C | 1 | 47* | 1 | 3 | -3 | 15 | 34 | 0 | 6
Cc1ccc(C)c(N2CCN(C(=O)c3ccc(N4CCCC4=O)cc3)CC2)c1 | -2 | 48* | 1 | -5 | -5 | 7 | 21 | -1 | -11
Cc1ccc(CN2CCC(c3cc(-c4ccc(Cl)cc4)n[nH]3)CC2)cc1 | 2 | 65* | 1 | -26 | 0 | 21 | 40 | 2 | 5
COc1ccc(OCC(=O)N2CCN(c3cccc(C(F)(F)F)c3)CC2)cc1 | 7 | 70* | 10 | 6 | 6 | 22 | 51* | -2 | -12
Cc1cc2cc(CNC(=O)c3ccc(S(=O)(=O)N4CCCCC4)cc3)ccc2[nH]1 | 1 | 47* | -4 | -19 | -9 | 6 | 36 | 1 | 8
CCOc1cccc(/C=C/c2ccc3cccc(O)c3n2)c1O | -6 | 8 | 24 | 12 | -5 | 49 | x | x | x
CCOC(=O)N1CCN(C(=O)c2cc3cc(F)ccc3[nH]2)CC1 | 1 | 81* | 2 | -4 | 1 | 2 | 53* | 0 | -2
CCCOc1ccc(Cl)cc1/C=C1/C(=O)ON=C1C | 2 | -8 | -24 | -11 | 12 | -1 | x | x | x
SMILES | APJ agonist | EBI2 block | CXCR6 block | APJ antagonist | HTR2A ag | CCR6 antag | EBI2 antag conf | EBI2 ag | bGal counter
O=[N+]([O-])c1nn(-c2ccccc2)n(O)c1=NCCc1ccccc1 | 4 | -17 | -13 | -40 | 2 | 1 | x | x | x
Cc1ccc(CNC(=O)c2ccc(-n3cccc3)cc2)cc1 | x | 47* | -2 | x | 0 | 14 | 3 | -1 | -11
O=C(N/N=C/c1ccc(-c2ccccc2[N+](=O)[O-])o1)c1cncc(Br)c1 | 4 | -1 | 6 | -22 | -5 | 23 | x | x | x
CCn1c(SCC(=O)NNC(=O)c2ccc(C)cc2)nnc1-c1ccco1 | 0 | 80* | 5 | -6 | -2 | 11 | 50 | -1 | -18
Cc1cccc(C)c1NC(=O)CN1C(=O)C2CC=CCC2C1=O (configuration not stated) | -4 | -4 | -4 | 20 | -2 | 1 | x | x | x
CN(CCCn1c(=S)[nH]c2ncccc2c1=O)Cc1ccccc1 | -8 | -1 | 3 | 7 | 6 | 11 | x | x | x
CCN1/C(=C\c2ccc3cc(C)ccc3[n+]2CC)Sc2cc(C)c(C)cc21 | x | -4 | 8 | x | 1 | 8 | x | x | x
COC(=O)c1ccccc1NC(=O)CCS(=O)(=O)c1cc2c(cc1C)NC(=O)CO2 | -6 | 1 | 2 | 20 | 3 | -1 | x | x | x
CN(C)/C=N/c1nc(-c2ccc3c(c2)OCO3)cs1 | -2 | -2 | 1 | 17 | 1 | 8 | x | x | x
Cc1ccc(C(=O)c2c3ccc(C(F)(F)F)cc3nn2CCC(N)=O)cc1 | -2 | -24 | 3 | 10 | -5 | 12 | x | x | x
CC(c1nc2ccccc2c(=O)[nH]1)N1CCN(S(=O)(=O)c2ccc(F)c(Cl)c2)CC1 (configuration not stated) | x | 59* | -5 | x | 0 | x | 48 | 1 | 0
O=[N+]([O-])C1=CC=C2C(=NC3(CCCCC3)N2O)C1=NC1CCCCC1 | -3 | 48* | 7 | -2 | 5 | 15 | 20 | 2 | 3
